The values below come from PMC3866046 (Biochemical pharmacology, 2013).

Where two headings read alike, the source gives them in different places.

Series [1] concerns the target T1, hENT2 (Homo sapiens, UniProt Q14542).
T1 sequence (Q14542 1-456): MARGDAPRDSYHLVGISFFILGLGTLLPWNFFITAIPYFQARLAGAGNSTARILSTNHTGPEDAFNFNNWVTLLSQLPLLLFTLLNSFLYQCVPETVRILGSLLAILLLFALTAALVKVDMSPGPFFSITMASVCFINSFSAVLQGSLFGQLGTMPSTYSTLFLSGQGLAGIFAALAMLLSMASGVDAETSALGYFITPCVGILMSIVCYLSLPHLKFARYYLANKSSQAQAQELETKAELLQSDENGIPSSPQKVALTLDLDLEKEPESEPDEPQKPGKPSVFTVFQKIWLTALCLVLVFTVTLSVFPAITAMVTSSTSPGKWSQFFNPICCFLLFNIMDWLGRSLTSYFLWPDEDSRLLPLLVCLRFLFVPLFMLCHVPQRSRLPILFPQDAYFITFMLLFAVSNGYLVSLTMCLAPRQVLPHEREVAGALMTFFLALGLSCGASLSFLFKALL
The experiment in a line: Inhibition of [3H]uridine uptake in PK15/hENT2 cells. Type of series: cell-based. Put shortly:
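PK15 cells stably expressing hENT2, in sodium-free choline chloride buffer at pH 7.4. Test compound was added for 15 min, either at graded concentrations or at 10 μM for screening; 0.2 μM [3H]uridine was then taken up for 2 min. Stopped with ice-cold PBS washes, lysed in Triton X-100, scintillation counted. Triplicates; screening uptake given as % of compound-free uptake; IC50 by nonlinear fit.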

Series [2] concerns human ENT4. The settings on record: read-out: apparent Km of adenosine transport; pH 5.5; cited from earlier work.
Series [3] relates to mouse ENT4. The following applies: read-out: apparent Km of adenosine transport; pH 5.5; cited from earlier work.
Series [4] concerns the target T2, hENT4 (Homo sapiens, UniProt Q7RTT9).
T2 sequence (Q7RTT9 1-530): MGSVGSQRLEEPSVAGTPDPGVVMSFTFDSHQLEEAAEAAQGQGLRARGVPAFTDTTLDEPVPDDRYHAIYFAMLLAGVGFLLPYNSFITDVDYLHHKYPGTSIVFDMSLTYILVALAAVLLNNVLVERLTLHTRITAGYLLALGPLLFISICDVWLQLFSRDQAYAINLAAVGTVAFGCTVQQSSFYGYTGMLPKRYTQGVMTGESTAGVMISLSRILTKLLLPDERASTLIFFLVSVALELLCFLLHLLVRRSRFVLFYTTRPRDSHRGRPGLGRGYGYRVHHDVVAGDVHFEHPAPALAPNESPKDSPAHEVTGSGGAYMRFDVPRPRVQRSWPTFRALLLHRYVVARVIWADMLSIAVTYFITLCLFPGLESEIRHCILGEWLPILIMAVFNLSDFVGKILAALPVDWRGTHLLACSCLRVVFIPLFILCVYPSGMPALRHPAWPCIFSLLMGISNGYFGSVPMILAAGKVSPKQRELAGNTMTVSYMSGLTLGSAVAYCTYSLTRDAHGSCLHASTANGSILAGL
The experiment in a line: Inhibition of [3H]adenosine uptake in PK15/hENT4 cells at pH 6.0. Type of series: cell-based. The essentials:
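PK15NTD porcine kidney cells stably expressing FLAG-tagged hENT4 (cDNA cloned from HUVECs, G418-selected). Cells preincubated 15 min with graded test compound concentrations in transport buffer at pH 6.0, then given 0.2 μM [3H]adenosine for 2 min. Stopped by aspiration and three ice-cold PBS washes, lysed in 5% Triton X-100, scintillation counted. Triplicates; IC50 by nonlinear fitting.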

The target in series [5] is T1, hENT2. The settings on record: read-out: hENT2 IC50; cited from earlier work.
Series [6] deals with PK15-hENT4 cells. The experiment in a line: MTT assay for cell viability. Type of series: cell-based, porcine. The settings on record: 10 μM, 24 hours, compared with camptothecin. Put shortly: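 PK15NTD (nucleoside-transporter-deficient) cells stably expressing recombinant hENT4 were trypsinised and seeded at 5 × 10^3 cells/well in MEM. […] MTT (5 mg/ml stock in PBS) was added for 4 h at 37 °C. Formazan was dissolved in 0.04 N HCl/isopropanol for 3 h at room temperature, and absorbance was read at 570 nm.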

On to `OCCN(CCO)c1nc(N2CCCCCCC2)c2nc(N(CCO)CCO)nc(N3CCCCCCC3)c2n1` [Compound 13, 2,6-bis(diethanolamino)-4,8-diheptamethyleneimino-pyrimido[5,4d]pyrimidine], for which, in series [1], the “activity against hENT2 (in words)” value is listed as “active”.
On to `Nc1ncnc2c1ncn2[C@@H]1O[C@H](CO)[C@@H](O)[C@H]1O` [adenosine], for which the figures for the Km in series [2] and in series [3] were 780 µM and 130 µM, respectively.
Regarding `O=[N+]([O-])c1ccc(CSc2ncnc3c2ncn3[C@@H]2O[C@H](CO)[C@@H](O)[C@H]2O)cc1` [NBMPR, nitrobenzylmercaptopurine ribonucleoside, reference compound], the half-inhibitory concentration (IC50) is 1350 nM in series [1], 2330 nM in series [4] and 2800 nM in series [5].
As to `CC(C)CN(CC(C)C)c1nc(NCCO)nc2c(N(CC(C)C)CC(C)C)nc(NCCO)nc12` [Compound 30, 2,6-diethanolamino-4,8-di-(diisobutylamino)-pyrimido[5,4-d]pyrimidine], the “selectivity for hENT4 relative to ENT1” value in series [4] is listed as “about 80 fold”. Besides, the “selectivity for hENT4 relative to ENT2” value in series [4] is reported as ~20 fold. The entries for the “cytotoxicity / cell viability (in words)” value in series [6] and in series [6] (listed as compound 30) were “no cytotoxicity” and “significantly non-cytotoxic”, respectively.
